The target of assay [1] is Serine/threonine-protein kinase PAK 3 (Homo sapiens) (UniProt O75914). Briefly: Inhibition of recombinant full-length human PAK3 at 10 uM using RRRLSFAEPG as substrate measured after 40 mins in presence of [gamma33P]ATP by scintillation counting method.
In assay [2] the target is Serine/threonine-protein kinase tousled-like 2 (Homo sapiens) (UniProt Q86UE8). Briefly: Inhibition of human TLK2 (387 to end residues) using casein as substrate measured after 40 mins in presence of [gamma33P]ATP by scintillation counting method.
For assay [3], the target named is Serine/threonine-protein kinase WNK2 (Homo sapiens) (UniProt Q9Y3S1). Nature of the assay: Inhibition of human WNK2 (166 to 489 residues) using myelin basic protein as substrate measured after 40 mins in presence of [gamma33P]ATP by scintillation counting method.
In assay [4] the target is Serine/threonine-protein kinase NIM1 (Homo sapiens) (UniProt Q8IY84). Nature of the assay: Inhibition of recombinant full-length human NIM1 at 10 uM using KKKVSRSGLYRSPSMPENLNRPR as substrate measured after 40 mins in presence of [gamma33P]ATP by scintillation counting method.
Assay [5] deals with Glycogen synthase kinase-3 alpha (Homo sapiens) (UniProt P49840). Briefly: Inhibition of recombinant human GSK3alpha (2 to end residues) at 10 uM using phospho GS2 peptide as substrate measured after 40 mins in presence of [gamma33P]ATP by scintillation counting method.
Sequence of Glycogen synthase kinase-3 alpha (Homo sapiens) (P49840 2-483 limits assumed): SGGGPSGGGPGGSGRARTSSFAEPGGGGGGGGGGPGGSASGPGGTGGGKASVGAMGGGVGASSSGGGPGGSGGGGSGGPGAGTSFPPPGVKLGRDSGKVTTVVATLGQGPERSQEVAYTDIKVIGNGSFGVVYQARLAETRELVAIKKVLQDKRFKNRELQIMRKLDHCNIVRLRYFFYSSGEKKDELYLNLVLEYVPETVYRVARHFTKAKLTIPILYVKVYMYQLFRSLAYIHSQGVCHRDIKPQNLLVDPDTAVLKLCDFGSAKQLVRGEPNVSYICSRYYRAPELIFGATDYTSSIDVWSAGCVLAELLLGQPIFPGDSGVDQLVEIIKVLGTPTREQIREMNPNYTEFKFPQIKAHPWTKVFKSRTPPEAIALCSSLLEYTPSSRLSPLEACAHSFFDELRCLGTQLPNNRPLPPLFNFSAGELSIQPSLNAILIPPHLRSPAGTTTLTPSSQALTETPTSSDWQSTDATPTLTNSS
The target of assay [6] is Casein kinase 2 (Homo sapiens) (UniProt P67870+P68400+P19784+Q8NEV1). Nature of the assay: Inhibition of human CK2 at 10 uM. Format: protein assay. The procedure, abridged: (§1)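 Kinase panel of 422 kinases screened by Eurofins KinaseProfiler at a single test-compound concentration of 10 µM.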
In assay [7] the target is Protein kinase C gamma type (Homo sapiens) (UniProt P05129). Briefly: Inhibition of recombinant full-length human PKCgamma at 10 uM using histone H1 as substrate measured after 40 mins in presence of [gamma33P]ATP by scintillation counting method.
For assay [8], the target named is Protein kinase C zeta type (Homo sapiens) (UniProt Q05513). Briefly: Inhibition of recombinant human PKCzeta (2 to end residues) at 10 uM using ERMRPRKRQGSVRRRV as substrate measured after 40 mins in presence of [gamma33P]ATP by scintillation counting method.
The subject of assay [9] is Angiopoietin-1 receptor (Homo sapiens), Q02763 [Q939H,Q940H]. Nature of the assay: Inhibition of human Tie2 Q939H/Q940H mutant (771 to end residues) using poly(Glu, Tyr) 4:1 as substrate measured after 40 mins in presence of [gamma33P]ATP by scintillation counting method.
Assay [10] has as its target Cyclin-dependent kinase-like 3 (Homo sapiens) (UniProt Q8IVW4). Nature of the assay: Inhibition of recombinant human full-length CDKL3 (1 to 303 residues) at 10 uM using RRRFRPASPLRGP as substrate measured after 120 mins in presence of [gamma33P]ATP by scintillation counting method.
Assay [11] deals with Serine/threonine-protein kinase PAK 6 (Homo sapiens) (UniProt Q9NQU5). Briefly: Inhibition of recombinant human PAK6 (382 to end residues) at 10 uM using RRRLSFAEPG as substrate measured after 40 mins in presence of [gamma33P]ATP by scintillation counting method.
Assay [12] concerns the target Hepatocyte growth factor receptor (Homo sapiens) (UniProt P08581). Briefly: Inhibition of recombinant human MET A1209G/V1290L mutant (974 to end residues) at 10 uM using KKKGQEEEYVFIE as substrate measured after 40 mins in presence of [gamma33P]ATP by scintillation counting method.
The test system of assay [13] is Serine/threonine-protein kinase Sgk2 (Homo sapiens), Q9HBY8 [S416D]. Briefly: Inhibition of recombinant human SGK2 S416D mutant (54 to end residues) at 10 uM using GRPRTSSFAEGKK as substrate measured after 40 mins in presence of [gamma33P]ATP by scintillation counting method.
For assay [14], the target named is Serine/threonine-protein kinase MRCK gamma (Homo sapiens) (UniProt Q6DT37). Briefly: Inhibition of recombinant human MRCKgamma at 10 uM using KKRNRTLTV as substrate measured after 40 mins in presence of [gamma33P]ATP by scintillation counting method.
Sequence of Serine/threonine-protein kinase MRCK gamma (Homo sapiens) (Q6DT37 whole entry): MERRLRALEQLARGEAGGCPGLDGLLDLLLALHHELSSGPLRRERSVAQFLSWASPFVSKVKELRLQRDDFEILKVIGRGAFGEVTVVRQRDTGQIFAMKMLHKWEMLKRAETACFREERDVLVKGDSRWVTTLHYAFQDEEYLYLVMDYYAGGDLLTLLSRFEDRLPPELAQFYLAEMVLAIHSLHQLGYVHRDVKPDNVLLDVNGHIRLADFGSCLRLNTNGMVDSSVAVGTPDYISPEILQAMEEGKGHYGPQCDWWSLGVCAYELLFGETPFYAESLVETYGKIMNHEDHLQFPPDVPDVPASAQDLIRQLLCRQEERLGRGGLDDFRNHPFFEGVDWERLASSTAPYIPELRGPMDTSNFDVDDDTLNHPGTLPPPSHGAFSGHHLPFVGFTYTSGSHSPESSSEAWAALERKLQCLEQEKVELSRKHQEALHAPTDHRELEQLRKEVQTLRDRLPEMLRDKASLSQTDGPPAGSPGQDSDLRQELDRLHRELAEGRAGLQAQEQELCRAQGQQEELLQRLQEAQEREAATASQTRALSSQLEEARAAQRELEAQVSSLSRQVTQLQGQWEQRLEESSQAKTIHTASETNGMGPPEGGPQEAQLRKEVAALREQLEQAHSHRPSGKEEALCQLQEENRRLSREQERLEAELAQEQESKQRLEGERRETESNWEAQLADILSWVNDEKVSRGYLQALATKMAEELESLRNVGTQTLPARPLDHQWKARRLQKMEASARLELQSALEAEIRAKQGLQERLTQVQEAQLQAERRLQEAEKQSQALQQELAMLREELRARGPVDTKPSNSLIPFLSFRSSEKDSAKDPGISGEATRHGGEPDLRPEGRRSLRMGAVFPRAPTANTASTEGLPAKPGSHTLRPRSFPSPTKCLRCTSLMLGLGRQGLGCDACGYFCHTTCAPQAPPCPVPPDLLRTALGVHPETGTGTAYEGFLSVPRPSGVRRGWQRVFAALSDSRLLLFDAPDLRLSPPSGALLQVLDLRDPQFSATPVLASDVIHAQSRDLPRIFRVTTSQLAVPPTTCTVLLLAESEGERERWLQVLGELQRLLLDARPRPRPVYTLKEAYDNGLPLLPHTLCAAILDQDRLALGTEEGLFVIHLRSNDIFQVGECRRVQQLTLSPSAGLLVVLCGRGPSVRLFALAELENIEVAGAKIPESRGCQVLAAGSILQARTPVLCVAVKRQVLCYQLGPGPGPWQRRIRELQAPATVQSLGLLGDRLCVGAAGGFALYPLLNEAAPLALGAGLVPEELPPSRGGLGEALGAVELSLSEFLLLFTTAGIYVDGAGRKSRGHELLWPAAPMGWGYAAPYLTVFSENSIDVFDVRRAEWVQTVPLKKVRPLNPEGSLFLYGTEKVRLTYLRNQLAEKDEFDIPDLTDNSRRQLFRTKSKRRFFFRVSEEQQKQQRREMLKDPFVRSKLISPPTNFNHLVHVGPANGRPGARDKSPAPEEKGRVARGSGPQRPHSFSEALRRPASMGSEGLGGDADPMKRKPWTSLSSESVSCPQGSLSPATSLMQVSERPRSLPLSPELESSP
The target of assay [15] is Transcription initiation factor TFIID subunit 1-like (Homo sapiens) (UniProt Q8IZX4). Nature of the assay: Inhibition of human TAF1L (1428 to end residues) using RRRFRPASPLRGPPK as substrate measured after 120 mins in presence of [gamma33P]ATP by scintillation counting method.
Assay [16] has as its target Ribosomal protein S6 kinase alpha-5 (Homo sapiens) (UniProt O75582). Nature of the assay: Inhibition of recombinant human MSK1 (2 to end residues) at 10 uM using GRPRTSSFAEGKK as substrate measured after 40 mins in presence of [gamma33P]ATP by scintillation counting method.
Assay [17] concerns the target Bromodomain-containing protein 3 (Homo sapiens) (UniProt Q15059). Briefly: Binding affinity to human partial length BRD3 bromodomain 2 (G306 to P416 residues) expressed in bacterial expression system at 1 uM by BROMOscan assay. The procedure, abridged: (§2)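 BROMOscan bromodomain cross-screen run by an outside service, compound at 1 µM against 32 recombinant bromodomains. Binding given as percent of control.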

Assay [18] addresses Casein kinase I isoform gamma-1 (Homo sapiens) (UniProt Q9HCP0). Briefly: Inhibition of recombinant human CK1gamma1 (25 to 355 residues) at 10 uM using KRRRALS(p)VASLPGL as substrate measured after 40 mins in presence of [gamma33P]ATP by scintillation counting method.
Assay [19] concerns the target Histone acetyltransferase KAT2B (Homo sapiens, UniProt Q92831). Briefly: Binding affinity to human partial length PCAF (G715 to D831 residues) expressed in bacterial expression system at 1 uM by BROMOscan assay. The method, boiled down: as §2
The target of assay [20] is Mitogen-activated protein kinase 1 (Homo sapiens) (UniProt P28482). Briefly: Inhibition of human MAPK2 at 10 uM. The method, boiled down:
as §1

Assay [21] deals with Serine/threonine-protein kinase ULK3 (Homo sapiens) (UniProt Q6PHR2). Nature of the assay: Inhibition of recombinant full-length human ULK3 at 10 uM using casein as substrate measured after 40 mins in presence of [gamma33P]ATP by scintillation counting method.
The target of assay [22] is Activated CDC42 kinase 1 (Homo sapiens) (UniProt Q07912). Nature of the assay: Inhibition of recombinant human ACK1 (1 to 389 residues) at 10 uM using EFPIYDFLPAKKK as substrate measured after 40 mins in presence of [gamma33P]ATP by scintillation counting method.
Assay [23] addresses CDK9/cyclin T1 (Homo sapiens) (UniProt O60563+P50750). Briefly: Inhibition of recombinant full length human CDK9/cyclinT1 at 10 uM using KTFCGTPEYLAPEVRREPRILSEEEQEMFRDFDYIADWC as substrate measured after 40 mins in presence of [gamma33P]ATP by scintillation counting method. Type of assay: protein-complex assay.
Assay [24] relates to Epidermal growth factor receptor (Homo sapiens), P00533 [L858R,T790M]. Briefly: Inhibition of recombinant human EGFR T790M/L858R mutant (696 to end residues) at 10 uM using GGMEDIYFEFMGGKKK as substrate measured after 40 mins in presence of [gamma33P]ATP by scintillation counting method.

Calls of active or inactive are those of the source. No cut-off for these calls is given here.

Sequence of Ribosomal protein S6 kinase alpha-5 (Homo sapiens) (O75582 whole entry, looked up, the tested form may be a part): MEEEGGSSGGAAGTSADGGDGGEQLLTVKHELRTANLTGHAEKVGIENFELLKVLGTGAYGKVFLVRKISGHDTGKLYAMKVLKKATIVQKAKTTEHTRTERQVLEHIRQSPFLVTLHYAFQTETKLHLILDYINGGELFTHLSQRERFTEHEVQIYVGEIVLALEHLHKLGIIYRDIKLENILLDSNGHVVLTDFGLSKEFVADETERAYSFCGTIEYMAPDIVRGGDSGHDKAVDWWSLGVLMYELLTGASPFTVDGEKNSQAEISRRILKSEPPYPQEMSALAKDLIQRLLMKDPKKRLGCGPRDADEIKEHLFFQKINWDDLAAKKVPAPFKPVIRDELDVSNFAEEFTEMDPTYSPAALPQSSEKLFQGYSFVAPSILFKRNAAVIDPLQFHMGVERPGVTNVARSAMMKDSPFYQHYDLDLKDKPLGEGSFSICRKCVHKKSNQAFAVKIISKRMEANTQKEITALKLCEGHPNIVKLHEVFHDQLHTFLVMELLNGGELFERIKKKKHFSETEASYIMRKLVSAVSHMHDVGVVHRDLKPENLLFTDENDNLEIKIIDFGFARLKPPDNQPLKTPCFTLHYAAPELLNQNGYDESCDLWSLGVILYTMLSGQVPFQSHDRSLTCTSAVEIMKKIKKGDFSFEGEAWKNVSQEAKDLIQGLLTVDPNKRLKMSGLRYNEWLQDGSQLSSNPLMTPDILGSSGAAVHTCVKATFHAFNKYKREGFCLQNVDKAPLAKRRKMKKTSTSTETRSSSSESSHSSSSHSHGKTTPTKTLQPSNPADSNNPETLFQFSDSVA
Sequence of Cyclin-dependent kinase-like 3 (Homo sapiens) (Q8IVW4 whole entry, looked up, the tested form may be a part): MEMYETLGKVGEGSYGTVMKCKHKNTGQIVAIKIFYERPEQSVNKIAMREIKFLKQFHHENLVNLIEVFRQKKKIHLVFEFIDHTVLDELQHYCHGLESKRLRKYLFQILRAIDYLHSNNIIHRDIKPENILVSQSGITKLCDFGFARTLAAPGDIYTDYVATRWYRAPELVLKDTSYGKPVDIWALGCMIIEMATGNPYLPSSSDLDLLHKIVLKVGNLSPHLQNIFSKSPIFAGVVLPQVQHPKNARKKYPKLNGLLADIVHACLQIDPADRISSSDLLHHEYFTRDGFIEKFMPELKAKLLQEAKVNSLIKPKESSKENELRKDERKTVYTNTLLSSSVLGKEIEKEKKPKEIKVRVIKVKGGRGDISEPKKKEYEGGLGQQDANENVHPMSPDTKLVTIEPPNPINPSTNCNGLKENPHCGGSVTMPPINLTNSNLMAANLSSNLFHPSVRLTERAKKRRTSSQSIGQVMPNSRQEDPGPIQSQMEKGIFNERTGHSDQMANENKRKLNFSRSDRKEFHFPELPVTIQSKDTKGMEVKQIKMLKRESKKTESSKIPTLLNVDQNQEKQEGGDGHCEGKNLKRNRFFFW
Sequence of Angiopoietin-1 receptor (Homo sapiens), Q02763 [Q939H,Q940H] (Q02763 whole entry Q939H/Q940H, the tested form may be a part): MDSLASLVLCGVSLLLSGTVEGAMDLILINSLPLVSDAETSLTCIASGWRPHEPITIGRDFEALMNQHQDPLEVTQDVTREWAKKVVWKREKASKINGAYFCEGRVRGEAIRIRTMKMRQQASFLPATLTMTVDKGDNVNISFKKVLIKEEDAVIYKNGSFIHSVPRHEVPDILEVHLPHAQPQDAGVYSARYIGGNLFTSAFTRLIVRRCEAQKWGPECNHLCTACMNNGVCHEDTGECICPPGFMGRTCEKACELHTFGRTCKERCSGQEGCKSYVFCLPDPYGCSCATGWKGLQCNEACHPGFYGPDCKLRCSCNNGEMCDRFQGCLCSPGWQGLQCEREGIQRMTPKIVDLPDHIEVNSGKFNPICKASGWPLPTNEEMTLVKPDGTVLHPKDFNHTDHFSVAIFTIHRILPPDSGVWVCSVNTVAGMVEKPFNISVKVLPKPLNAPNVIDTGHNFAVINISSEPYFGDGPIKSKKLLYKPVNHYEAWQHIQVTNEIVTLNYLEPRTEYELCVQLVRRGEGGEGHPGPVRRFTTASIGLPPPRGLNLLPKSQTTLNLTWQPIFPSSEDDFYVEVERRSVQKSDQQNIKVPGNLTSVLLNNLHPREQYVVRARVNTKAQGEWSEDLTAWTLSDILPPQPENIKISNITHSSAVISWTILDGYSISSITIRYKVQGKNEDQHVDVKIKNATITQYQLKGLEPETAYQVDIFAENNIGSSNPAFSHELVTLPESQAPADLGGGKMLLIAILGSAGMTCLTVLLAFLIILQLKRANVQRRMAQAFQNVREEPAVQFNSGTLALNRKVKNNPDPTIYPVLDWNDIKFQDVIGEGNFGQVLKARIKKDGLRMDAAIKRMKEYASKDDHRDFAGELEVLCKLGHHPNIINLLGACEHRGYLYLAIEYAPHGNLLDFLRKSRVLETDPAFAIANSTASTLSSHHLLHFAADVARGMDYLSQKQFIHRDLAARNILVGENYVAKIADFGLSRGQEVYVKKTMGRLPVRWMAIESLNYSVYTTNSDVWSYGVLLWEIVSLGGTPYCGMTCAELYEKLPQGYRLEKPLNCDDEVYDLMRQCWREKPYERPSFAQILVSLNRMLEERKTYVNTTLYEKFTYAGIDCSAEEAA
Sequence of Mitogen-activated protein kinase 1 (Homo sapiens) (P28482 whole entry): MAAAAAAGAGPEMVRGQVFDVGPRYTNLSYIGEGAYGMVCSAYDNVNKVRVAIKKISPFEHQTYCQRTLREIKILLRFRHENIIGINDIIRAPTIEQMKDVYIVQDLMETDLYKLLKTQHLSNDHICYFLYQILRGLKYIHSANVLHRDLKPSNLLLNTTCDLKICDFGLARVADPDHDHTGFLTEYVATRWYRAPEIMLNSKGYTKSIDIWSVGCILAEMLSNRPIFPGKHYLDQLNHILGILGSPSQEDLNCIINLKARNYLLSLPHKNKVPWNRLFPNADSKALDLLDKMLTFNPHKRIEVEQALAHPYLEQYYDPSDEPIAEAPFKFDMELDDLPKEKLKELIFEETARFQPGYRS

In the case of `CN1C[C@H](Nc2nc3cc[nH]c3c(=O)n2C)C[C@H](c2ccc3c(c2)OCCO3)C1`, the inhibition result in [1], in assay [2], in assay [3], in assay [4], in assay [5] and in assay [6] was “inactive” in each case. The inhibition entry in [7], in assay [8], in [9], in assay [10], in assay [11] and in assay [12] was “inactive” in each case. Also, the inhibition entry in assay [13], in assay [14], in [15], in [16], in assay [18] and in assay [20] was “inactive” in each case. Also, the inhibition result in assay [21], in assay [22], in assay [23] and in assay [24] was “inactive” throughout. For the same molecule, the outcome in assay [17] was inactive. Also, the outcome in assay [19] was Active.
